Compounds with a hit are over-represented: about 2.1% of the library has one in this group of screens.
GSK3 alpha inh: blocks human GSK-3 alpha kinase. P49840. inhibition, % at 10 µM. 320,000 compounds, 0.1% hits. ADP-Glo luminescence, 60 min;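 active = more than half of replicates show inhibition above 20%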;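 also: GST-tagged GSK-3 alpha with peptide substrate and 25 µM ATP; 0% = DMSO neutral wells and 100% = GW8510 positive control wells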
MEKK2 WT-MEK5: raises or lowers MEK5 binding to wildtype human MEKK2 PB1 domain | Q9Y2U5 | bead flow cytometry, Alexa488-MEK5 binding to MEKK2 WT; actives lie on both sides | binding response (% of control), % at 10 µM | 290,000 compounds, 1.1% hits | AID 1531; in the data active = binding response below about 67% or above about 130%
MEKK2 mut-MEK5: signal of MEK5 binding to mutant human MEKK2 PB1 domain; bead flow cytometry, Alexa488-MEK5 binding to MEKK2 mutant; percent response, % at 10 µM; 290,000 compounds, 0.35% hits; in the data active = percent response above about 24%, passing the limit was not always enough
GSK3beta inhib: human GSK3beta kinase inhibition. P49841. GST-GSK3beta kinase, ADP-Glo luminescence, 60 min; hits give low values. activity score (negative = inhibition), % at 10 µM. 300,000 compounds, 0.038% hits;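 active = more than half of replicate wells score below -50%, meaning over 50% inhibition versus plate controls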;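 also: 0% = median DMSO wells and -100% = median GW8510 positive control wells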
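Test system – GST-tagged human GSK3beta kinase, cell-free · Incubation – 60 min enzyme reaction, room temperature · Signal – ADP-Glo luminescence · Also added – peptide substrate and ATP at 25 µM · Controls – DMSO neutral wells and GW8510 at 20 µM as positive · Buffer or medium – Tris/MgCl2 kinase buffer · Measure – Luminescence-derived activity versus plate DMSO and GW8510 wells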
STK33 kinase inh: human STK33 kinase inhibition; purified STK33, MBP phosphorylation, ADP-Glo luminescence; inhibition, % at 10 µM; Q9BYT3; 320,000 compounds, 0.073% hits;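 active = inhibition at or above 25%, using the most active replicate where run in duplicate; inactive = inhibition below 25%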
MEKK3 PB1 HTS: MEKK3-MEK5 PB1 interaction, increase or decrease | Q99759 | bead-based flow cytometry, Alexa488-MEK5 binding to MEKK3; actives lie on both sides; 0 = blocked by unlabeled MEK5, 100 = vehicle | binding response (% of control), % at 10 µM | 290,000 compounds, 1.4% hits | AID 1529;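 active = binding response more than 3 SD above or below the average of its plate-row segment, actives on both sides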;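 also: Alexa488 bead fluorescence after subtracting the streptavidin-only scavenger bead signal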
Target sequence (Q99759 whole entry, looked up): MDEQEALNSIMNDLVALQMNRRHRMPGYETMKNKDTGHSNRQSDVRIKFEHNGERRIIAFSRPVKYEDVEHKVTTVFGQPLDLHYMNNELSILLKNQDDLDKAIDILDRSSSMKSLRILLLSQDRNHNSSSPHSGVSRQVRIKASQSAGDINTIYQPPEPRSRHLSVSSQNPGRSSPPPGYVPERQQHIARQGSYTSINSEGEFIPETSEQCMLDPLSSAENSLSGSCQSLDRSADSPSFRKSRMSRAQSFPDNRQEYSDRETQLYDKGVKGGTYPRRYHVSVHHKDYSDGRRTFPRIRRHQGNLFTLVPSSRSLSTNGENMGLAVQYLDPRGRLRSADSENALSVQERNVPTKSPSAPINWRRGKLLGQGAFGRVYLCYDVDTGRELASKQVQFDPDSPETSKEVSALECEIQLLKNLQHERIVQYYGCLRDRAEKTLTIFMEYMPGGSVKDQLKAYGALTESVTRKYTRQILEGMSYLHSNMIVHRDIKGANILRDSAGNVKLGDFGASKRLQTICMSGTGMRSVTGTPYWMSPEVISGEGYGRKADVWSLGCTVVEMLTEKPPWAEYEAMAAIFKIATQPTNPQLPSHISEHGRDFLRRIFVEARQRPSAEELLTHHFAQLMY
MEKK2wt confirm: raises or lowers MEK5 binding to wildtype human MEKK2, retest | shares compounds with MEKK3 PB1 HTS | bead flow cytometry, Alexa488-MEK5 binding to MEKK2 WT; actives lie on both sides | binding response (% of control), % at 10 µM | 5,900 compounds, 2.4% hits; in the data active = binding response below about 16% or above about 210%; inactive = in between
MEKK2mut-MEK5: signal of MEK5 binding to mutant human MEKK2, retest | shares compounds with MEKK3 PB1 HTS | percent response, % at 10 µM | 5,900 compounds, 2% hits | bead flow cytometry, Alexa488-MEK5 binding to MEKK2 mutant; in the data active = percent response mostly above about 71%, no sharp cut-off; inactive = mostly below about 38%;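 also: higher means compound restores mutant binding toward wildtype level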
MEKK3 confirm: confirmation of inhibitors of MEK5 binding to human MEKK3. shares compounds with MEKK3 PB1 HTS. bead flow cytometry, Alexa488-MEK5 binding to MEKK3; hits give low values. binding response (% of control), % at 10 µM. 5,900 compounds, 1.8% hits. AID 1894;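 active = binding response below 72% of control, or above a set upper limit, though filed actives all read lower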;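 also: 100% = DMSO only wells and 0% = binding blocked by excess unlabeled MEK5; lower values mean stronger disruption of MEK5 binding to MEKK3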
Active calls of the source: *; [ ] = another dose, or the depositor's remark.

How did CCC(CC)NC(=O)CON=C1c2ccccc2-c2ccccc21 do in these assays?
MEKK2 WT-MEK5: 107.0; MEKK2 mut-MEK5: 0.0; GSK3beta inhib: 2.0; MEKK3 PB1 HTS: 146.0*; MEKK2wt confirm: 99.0; MEKK2mut-MEK5: -2.0; MEKK3 confirm: 102.0

What do the screens show for `C#CCOCCOCCOCCNc1nc(N2CCN(C(=O)C(Cc3ccc(O)cc3)n3cc(C(N)CC(C)C)nn3)CC2)nc(N2CCN(C(=O)C(Cc3cc4ccccc4[nH]3)n3cc(C(N)C(C)CC)nn3)CC2)n1` (stereo not given)?
GSK3 alpha inh: -2.0; MEKK2 WT-MEK5: 239.0*; MEKK2 mut-MEK5: 118.0*; GSK3beta inhib: -0.6; STK33 kinase inh: 0.1; MEKK3 PB1 HTS: 111.0; MEKK2wt confirm: 237.0*; MEKK2mut-MEK5: 89.0*; MEKK3 confirm: 106.0

Results for O=C(O)Cc1sc(-c2ccc(Cl)cc2)nc1-c1ccccc1 ?
GSK3 alpha inh: -2.3; MEKK2 WT-MEK5: 116.0; MEKK2 mut-MEK5: 4.0; GSK3beta inhib: -1.9; STK33 kinase inh: -2.8; MEKK3 PB1 HTS: 123.0*; MEKK2wt confirm: 98.0; MEKK2mut-MEK5: 7.0; MEKK3 confirm: 104.0

Results for CCOC(=O)C1=C(c2ccccc2)NC(N)=NC1c1ccc(OCc2ccc(Cl)cc2)c(OC)c1 (stereo not given) ?
GSK3 alpha inh: 1.3; MEKK2 WT-MEK5: 248.0*; MEKK2 mut-MEK5: 82.0*; GSK3beta inhib: -0.6; STK33 kinase inh: 7.9; MEKK3 PB1 HTS: 105.0; MEKK2wt confirm: 251.0*; MEKK2mut-MEK5: 121.0*; MEKK3 confirm: 112.0

Results for Nc1nc(-c2cccc(NS(=O)(=O)c3ccccc3)c2)cs1 ?
GSK3 alpha inh: 0.5; MEKK2 WT-MEK5: 85.0; MEKK2 mut-MEK5: -12.0; GSK3beta inhib: -16.2; STK33 kinase inh: -1.2; MEKK3 PB1 HTS: 82.0*[inhibitor]; MEKK2wt confirm: 96.0; MEKK2mut-MEK5: -7.0; MEKK3 confirm: 99.0

How did C=C(C)[C@@H]1CC=C(CN2CCC(N3CCC(C(=O)N4CCCC4)CC3)CC2)CC1 do in these assays?
GSK3 alpha inh: -0.7; MEKK2 WT-MEK5: 142.0*; MEKK2 mut-MEK5: 31.0; GSK3beta inhib: 0.7; STK33 kinase inh: -0.9; MEKK3 PB1 HTS: 94.0; MEKK2wt confirm: 129.0; MEKK2mut-MEK5: 19.0; MEKK3 confirm: 110.0

Results for COc1cc(/C=C(\NC(=O)c2ccccc2)C(=O)Nc2nccs2)ccc1OC(C)=O ?
GSK3 alpha inh: -2.1; MEKK2 WT-MEK5: 97.0; MEKK2 mut-MEK5: -2.0; GSK3beta inhib: 1.8; STK33 kinase inh: 0.2; MEKK3 PB1 HTS: 101.0

Results for Cc1ccccc1N(C(=O)Cc1c[nH]c2ccccc12)C(C(=O)NC1CCCCC1)c1ccco1 (stereo not given) ?
GSK3 alpha inh: 0.0; MEKK2 WT-MEK5: 98.0; MEKK2 mut-MEK5: -2.0; GSK3beta inhib: 0.6; STK33 kinase inh: -1.6; MEKK3 PB1 HTS: 98.0

Results for COc1ccc(C(=O)CCN2CCc3cc(OC)c(OC)cc3C2)cc1 ?
GSK3 alpha inh: -2.1; MEKK2 WT-MEK5: 1.0*[inhibitor]; MEKK2 mut-MEK5: -47.0; GSK3beta inhib: 4.2; STK33 kinase inh: 0.2; MEKK3 PB1 HTS: 1.0*[inhibitor]; MEKK2wt confirm: 110.0; MEKK2mut-MEK5: -1.0; MEKK3 confirm: 100.0

How did CCOC(=O)c1c(-c2ccc(OC)cc2)oc2cc(Br)c(O)cc12 do in these assays?
GSK3 alpha inh: -2.3; MEKK2 WT-MEK5: 108.0; MEKK2 mut-MEK5: 11.0; GSK3beta inhib: 2.6; STK33 kinase inh: -1.0; MEKK3 PB1 HTS: 111.0
